Measured values from ChEMBL document CHEMBL4513216, “Probing the Open Global Health Chemical Diversity Library for Multistage-Active Starting Points for Next-Generation Antimalarials” (ACS Infect Dis, 2020).

Experiment: Toxicity liver stage against HepG2, at 10uM
Assay type: cell-based
Design: test concentration 10 uM, cell line HepG2-A16-CD81EGFP
Conditions: human, HepG2-A16-CD81EGFP cells; read-out: INHIBITION
In short: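 Uninfected HepG2-A16-CD81EGFP cells, 3 × 10^3 per well, 1536-well, plated on prespotted compound at 10 μM final, parasite-free screening media added to match infected plates; puromycin 10 μM positive, DMSO 0.5% negative; run in parallel with 48 h PbLuc assay at 37 °C, 5% CO2; viability by CellTiter-Glo luminescence, normalized to controls.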

CC1CCN(S(=O)(=O)N2CCc3sccc3C2)CC1
cytotoxicity at 10 µM: -30.8%

CN1Cc2nc[nH]c2C[C@H]1C(=O)NC1CCCCC1
cytotoxicity at 10 µM: 0.0515%

NC(=O)CN1C(=O)CO[C@H]2CN(Cc3ccccc3)C[C@H]21
cytotoxicity at 10 µM: 0.67%

CC(C)CN1C[C@H](COCc2ccccc2)Oc2ncccc2C1=O
cytotoxicity at 10 µM: -57.4%

CNC(=O)[C@@H]1[C@@H](c2ccccc2)CN2CCN(Cc3ccccn3)C[C@H]12
cytotoxicity at 10 µM: 8.76%

COC1CN(C(=O)NCC(N)=O)CCC(=O)N(C)c2ccccc21 (stereo not drawn)
cytotoxicity at 10 µM: -3.84%

O=C(CCN1C(=O)CC2(CCCC2)C1=O)NCCc1nccs1
cytotoxicity at 10 µM: 2.86%

CCCc1nnsc1C(=O)NCC(O)c1cccs1 (stereo not drawn)
cytotoxicity at 10 µM: 4.15%

O=S(=O)(NCC1(O)CCOCC1)c1ccccc1Br
cytotoxicity at 10 µM: -5.93%

CCOc1ccccc1NC(=O)NCCc1ccoc1
cytotoxicity at 10 µM: -1.18%

c1cc(CN2CCC3(CC2)COC(COCC2CC2)C3)cs1 (stereo not drawn)
cytotoxicity at 10 µM: -0.272%

O=C(C1CCOC1)N1CCC2(CC1)COC2 (stereo not drawn)
cytotoxicity at 10 µM: 3.06%

CNC(=O)c1cnc2n1CCN(C(=O)Cc1ccccn1)C2
cytotoxicity at 10 µM: 6.68%

Cc1ccc2c(c1)C1(CCN(S(C)(=O)=O)CC1)CN2C(=O)N(C)C
cytotoxicity at 10 µM: -121%

CCN(C)c1ncnc2c1CCN(C(=O)[C@H]1CCCO1)CC2
cytotoxicity at 10 µM: 3.38%

CCS(=O)(=O)N1CCc2cc(C(=O)NC)c(N(C)C)nc2CC1
cytotoxicity at 10 µM: -141%

O=C(c1ccccc1-n1cnnn1)N1CCC2(CC1)OCCO2
cytotoxicity at 10 µM: 1.5%

Cn1c(=O)[nH]c(=O)n2c(CC(=O)Nc3ccc(Cl)c(Cl)c3)cnc12
cytotoxicity at 10 µM: 3.82%

CCC(CC)C(=O)NCc1cnn(CC)c1
cytotoxicity at 10 µM: 7.19%

Cn1cc(-c2cc(C(F)(F)F)nn2CCC#N)cn1
cytotoxicity at 10 µM: 6.5%

CCS(=O)(=O)N1CCCCC1c1nc(C)no1 (stereo not drawn)
cytotoxicity at 10 µM: 7.03%

Cc1nn(C)c2cn(CC(=O)NC3CCSCC3)nc12
cytotoxicity at 10 µM: 0.243%

CC(C)n1cc(N2CC(C(=O)N3CCCC3)CC2=O)cn1 (stereo not drawn)
cytotoxicity at 10 µM: 3.79%

CC(C(=O)NCCCn1ccnc1)n1cc(Br)cn1 (stereo not drawn)
cytotoxicity at 10 µM: -13.8%

Cc1ccc(C2CCCN(S(=O)(=O)N3CCOCC3)C2)nc1 (stereo not drawn)
cytotoxicity at 10 µM: 4.25%

O=C1Nc2ccccc2CNC12CCN(CC1CC1)CC2
cytotoxicity at 10 µM: 6.03%

COc1ccc(Cn2cc(C(C)O)nn2)cc1 (stereo not drawn)
cytotoxicity at 10 µM: 16.9%

N#Cc1ccc(CS(=O)(=O)NC(=O)c2ccc3c(c2)COC3)cc1
cytotoxicity at 10 µM: 3.65%

Cc1nnc(CSc2ccccn2)o1
cytotoxicity at 10 µM: 14.3%

CC(C)c1nnc2n1CCN(C(C(N)=O)c1ccc(F)cc1)C2 (stereo not drawn)
cytotoxicity at 10 µM: 1.54%

COc1ccccc1CC(NC(=O)N1CCOCC1)C(C)C (stereo not drawn)
cytotoxicity at 10 µM: 4.29%

Cc1nc(C(C)(C)NCc2ncc(C(C)C)o2)sc1C
cytotoxicity at 10 µM: 6.32%

O=C1CCC(=O)N1CCn1nnc(-c2ccc(Br)cc2)n1
cytotoxicity at 10 µM: 4.26%

CS(=O)(=O)N1CCC(CNc2c(Cl)cccc2C#N)CC1
cytotoxicity at 10 µM: -6.67%

N#CC1COCCN1C(=O)c1ccc2[nH]ccc2c1 (stereo not drawn)
cytotoxicity at 10 µM: 14.4%

COC(=O)c1ccc(NC(C)c2ccc3c(c2)CCC(=O)N3)nn1 (stereo not drawn)
cytotoxicity at 10 µM: 2.52%

O=C(CS(=O)(=O)Cc1cccc(Br)c1)Nc1cn[nH]c1
cytotoxicity at 10 µM: 0.575%

CCn1ccnc1CN1CCN(C(C)C(=O)NCC(F)(F)F)CC1 (stereo not drawn)
cytotoxicity at 10 µM: 9.73%

CC(C)(C)c1nc2cc(NC(=O)Cn3ccc(=O)[nH]c3=O)ccc2o1
cytotoxicity at 10 µM: -7.07%

CCC(C)(C)NC(=O)COC(=O)c1cc(C)ccc1NC(=O)N(C)C
cytotoxicity at 10 µM: 1.12%

CC(CC(=O)c1ccco1)NC(=O)c1ccon1 (stereo not drawn)
cytotoxicity at 10 µM: -17.9%

Cc1cccn2cc(CNS(=O)(=O)N3CCOCC3)nc12
cytotoxicity at 10 µM: -6.6%

COc1ccc(NC(=O)N2CCC(CSC)C2)cc1C (stereo not drawn)
cytotoxicity at 10 µM: 3.36%

Cc1cccc(C2(C(=O)NCC3CN(C)CCO3)CC2)c1 (stereo not drawn)
cytotoxicity at 10 µM: -7.45%

Cc1noc(C)c1CNC(C)c1ccc(S(=O)(=O)N(C)C)cc1 (stereo not drawn)
cytotoxicity at 10 µM: 2.47%

Cc1noc(C)c1CCC(=O)N1CCCC(n2ccnc2C)C1 (stereo not drawn)
cytotoxicity at 10 µM: 10.9%

COc1cc2c(cc1OC)CCN(C(=O)Cn1nc(C)cc1C)CC2
cytotoxicity at 10 µM: 2.63%

O=C(NCC1(C(=O)O)CCC1)c1nnn(-c2ccc(F)cc2)c1C1CC1
cytotoxicity at 10 µM: -14.8%

CC(C)(C)OC(=O)NCCNC(=O)c1cnc(-c2ccccc2)nc1
cytotoxicity at 10 µM: 8.12%

COc1c(CNC2CCOc3c(F)cccc32)c(C)nn1C (stereo not drawn)
cytotoxicity at 10 µM: 7.5%

O=C(COc1cccc2c1CCC2=O)NCC(F)(F)F
cytotoxicity at 10 µM: -8.74%

CCn1cnnc1C1CCN(C(=O)c2cccc(-n3cccc3)c2)CC1
cytotoxicity at 10 µM: 4.56%

Cc1nc(CCNC(=O)Nc2cc(C(F)(F)F)c[nH]c2=O)cs1
cytotoxicity at 10 µM: 0.614%

CCN(CC1CCOC1)C(=O)c1ccc(-c2ccsc2)nc1C (stereo not drawn)
cytotoxicity at 10 µM: 6.39%

O=C(CN1CCCC1Cn1cncn1)Nc1ccnn1C1CCCC1 (stereo not drawn)
cytotoxicity at 10 µM: -1.07%

Cc1cc(NCC(=O)N(C)C)c(C(N)=O)cc1F
cytotoxicity at 10 µM: -2.64%

CC(O)CN(c1ccccc1)S(=O)(=O)c1cc(C(=O)O)cc2c1CCC2 (stereo not drawn)
cytotoxicity at 10 µM: 11.1%

CC1CCCCN1C(=O)c1ccc(Br)s1 (stereo not drawn)
cytotoxicity at 10 µM: -8.21%

Cn1ccnc1-c1noc(NCc2ccc(Br)cc2)n1
cytotoxicity at 10 µM: -4.32%

NC(=O)C1CCCN1C1CCN(C(=O)c2ccc3c(c2)OCO3)CC1 (stereo not drawn)
cytotoxicity at 10 µM: 1.59%

O=C1CCC(=O)N1CCN1CCC(=Cc2ccccc2)CC1
cytotoxicity at 10 µM: 8.82%

CCCc1cc(C(=O)Nc2nc(SC)ns2)[nH]n1
cytotoxicity at 10 µM: -19.3%

CCOc1cccc(CCNC(=O)Cc2ccccc2O)n1
cytotoxicity at 10 µM: -2.55%

CC(C)(CNC(=O)CSc1nnnn1C1CC1)c1ccccc1F
cytotoxicity at 10 µM: 13.4%

COCCNC(=O)NC1(c2ccccc2F)CC1
cytotoxicity at 10 µM: -0.421%

CCCNC(=O)C(C)Nc1ccn(Cc2ccccn2)n1 (stereo not drawn)
cytotoxicity at 10 µM: -5.95%

CC(=O)N(Cc1noc(C)n1)C1CCN(CC2CCCC2)C1 (stereo not drawn)
cytotoxicity at 10 µM: -12.3%

Cc1nc(CNC(=O)Nc2c(C)n[nH]c2C)cs1
cytotoxicity at 10 µM: 3.51%

CCCC(=O)NS(=O)(=O)c1ccc(C#N)c(C(F)(F)F)c1
cytotoxicity at 10 µM: -12.8%

O=C1C(Nc2nccn3cnnc23)CCN1c1cccc(Cl)c1 (stereo not drawn)
cytotoxicity at 10 µM: -1.7%

COCCC(=O)N1CCc2cc(Cl)cc(Cl)c2C1
cytotoxicity at 10 µM: -13.1%

COC(=O)CCNC(=O)c1ccoc1CN1c2ccccc2CC1C (stereo not drawn)
cytotoxicity at 10 µM: -9.23%

Cc1nc(C)c2c(n1)CCN(C(=O)CC1CC1)CC2
cytotoxicity at 10 µM: 2.34%

COc1cccc(C(C(=O)O)N2CCC(Cn3cccn3)CC2)c1OC (stereo not drawn)
cytotoxicity at 10 µM: -1.77%

COCCN(Cc1cnn(C)c1)CC1CCOC1 (stereo not drawn)
cytotoxicity at 10 µM: -8.52%

Cc1n[nH]c(C)c1CC(=O)N1CCN(C)C2(CCNC(=O)CC2)C1 (stereo not drawn)
cytotoxicity at 10 µM: 2.65%

CC(=O)N1Cc2cnc(C(C)(C)C)nc2C1
cytotoxicity at 10 µM: -122%

Cc1nn(C)c2nc(NCCN3CCCC(C(N)=O)C3)sc12 (stereo not drawn)
cytotoxicity at 10 µM: 0.739%

Cc1cc(C)n2ncc(CN3CCC(Cn4cc(CO)nn4)CC3)c2n1
cytotoxicity at 10 µM: 7.85%

CCc1csc(CNC(=O)C(CC)n2cccn2)n1 (stereo not drawn)
cytotoxicity at 10 µM: -0.651%

CN(CCc1ccccn1)C(=O)C1Cc2ccccc2CN1C (stereo not drawn)
cytotoxicity at 10 µM: 1.47%

Cc1ccsc1-c1nccn1CCS(=O)(=O)N1CCCC1
cytotoxicity at 10 µM: -3.67%

CCC[C@@H]1CN(C(=O)c2cc3ccccc3s2)C[C@H]1NS(C)(=O)=O
cytotoxicity at 10 µM: -9.53%

Cc1ccc(-c2c(-c3ccccc3)ncn2CCCN2CCOCC2)o1
cytotoxicity at 10 µM: 6.23%

C[C@@H]1CN(Cc2ccncc2)C[C@]1(C)O
cytotoxicity at 10 µM: 1.6%

COC(=O)N1CCN(c2ncnc3nc(C)cc(C)c23)CC1
cytotoxicity at 10 µM: -15.2%

Cc1noc(C)c1CN(C)c1nc(C2CCCC2)nc2c1cnn2C
cytotoxicity at 10 µM: 22.2%

N#Cc1cccc(S(=O)(=O)N2CCCCC2CCN2CCCC2=O)c1 (stereo not drawn)
cytotoxicity at 10 µM: -16.9%

Cc1cc2c(=O)n3c(nc2s1)CCN(C(=O)c1ccncc1)CC3
cytotoxicity at 10 µM: 1.08%

O=C(Nc1ccc(CCN2CCC(O)CC2)cc1)C1CCCOC1 (stereo not drawn)
cytotoxicity at 10 µM: -4.81%

COc1ccccc1COCC(O)CN1CC(n2cccn2)C1 (stereo not drawn)
cytotoxicity at 10 µM: -6.25%

CCc1csc(C2CCCN(C(=O)C3=NN(CC)C(=O)CC3)C2)n1 (stereo not drawn)
cytotoxicity at 10 µM: -6.26%

Cc1noc(C)c1C(=O)NCC(O)c1ccc(F)cc1F (stereo not drawn)
cytotoxicity at 10 µM: -3.56%

COc1ccc(C(O)CNC(=O)NCc2csc(C)n2)cc1 (stereo not drawn)
cytotoxicity at 10 µM: -6.12%

NC(=O)COc1cccc(C(=O)N2CCCC(n3cccn3)C2)c1 (stereo not drawn)
cytotoxicity at 10 µM: -4.86%

Cc1nc(C)c(CC(=O)Nc2nnc(C)s2)c(=O)[nH]1
cytotoxicity at 10 µM: -2.17%

Cn1cc(Cl)cc1C(=O)N1CCCN(Cc2cccs2)CC1
cytotoxicity at 10 µM: -5.82%

CN(Cc1nc(-c2ccco2)no1)C1CCCN(c2cccnn2)C1 (stereo not drawn)
cytotoxicity at 10 µM: -7.72%

Fc1cccc(-c2nc(CN3CCCCC3Cn3cncn3)co2)c1 (stereo not drawn)
cytotoxicity at 10 µM: -12.8%

CCS(=O)(=O)c1ccccc1C(=O)NCc1ccnc(N(C)C)c1
cytotoxicity at 10 µM: -3.92%

NC(=O)CN1CC(c2nc(C3CC3)no2)C1
cytotoxicity at 10 µM: 5.62%

Cc1nc(CN2C(=O)C[C@H]3[C@H]2CCN3C2CCOCC2)cs1
cytotoxicity at 10 µM: -7.87%

c1nc2c(c(-c3ccsc3)n1)CCN(Cc1ccoc1)CC2
cytotoxicity at 10 µM: -11.4%

O=C(O)c1cc(NS(=O)(=O)c2ccc(Cl)s2)ccc1N1CCOCC1
cytotoxicity at 10 µM: -4.05%

CC1=N[C@@]2(CC[C@@H]3CN(Cc4ccccc4F)C[C@@H]32)C(=O)N1CC1CC1
cytotoxicity at 10 µM: 1.47%

O=C(C[C@@H]1COC[C@H]2CN(Cc3ccncc3)C[C@@H]12)N1CCOCC1
cytotoxicity at 10 µM: 6.59%

C[C@H]1CN(Cc2cccc(F)c2)C[C@@]12CCN(CC(=O)N(C)C)C2=O
cytotoxicity at 10 µM: -7.13%

CC[C@H]1N(CC2CCC2)CCC[C@]12CCC(=O)N2Cc1ccncc1
cytotoxicity at 10 µM: -0.508%

N#Cc1cccc(N2CC3(CCN(C(=O)c4cccnc4)C3)CC2=O)c1 (stereo not drawn)
cytotoxicity at 10 µM: 0.925%

Cc1noc(C)c1CN1CCO[C@H]2CN(CC3CC3)C[C@H]21
cytotoxicity at 10 µM: -4.25%

COCCN1C[C@@H](C)[C@@]2(COCCN(C(=O)c3cccs3)C2)C1
cytotoxicity at 10 µM: 9.7%

CC(=O)N1CCN(Cc2ccco2)CC2(CC(=O)N(C)C2)C1 (stereo not drawn)
cytotoxicity at 10 µM: -3.81%

CN(C)c1nc2cn(C3CC(C)(C)NC(C)(C)C3)c(=O)c-2c[nH]1
cytotoxicity at 10 µM: 6.39%
